Paper PMC8802302 (Journal of Medicinal Chemistry, 2021)

Experiments:
[1] = target: T1, DRAK1 (DRAK1-NLuc) (Homo sapiens, UniProt Q9UEE5); assay: NanoBRET cellular target engagement assay; format: cell-based; details: HEK293, 0.5 μM tracer K-9; n = 1 where no error, SEM n = 3
T1 sequence (Q9UEE5 1-414): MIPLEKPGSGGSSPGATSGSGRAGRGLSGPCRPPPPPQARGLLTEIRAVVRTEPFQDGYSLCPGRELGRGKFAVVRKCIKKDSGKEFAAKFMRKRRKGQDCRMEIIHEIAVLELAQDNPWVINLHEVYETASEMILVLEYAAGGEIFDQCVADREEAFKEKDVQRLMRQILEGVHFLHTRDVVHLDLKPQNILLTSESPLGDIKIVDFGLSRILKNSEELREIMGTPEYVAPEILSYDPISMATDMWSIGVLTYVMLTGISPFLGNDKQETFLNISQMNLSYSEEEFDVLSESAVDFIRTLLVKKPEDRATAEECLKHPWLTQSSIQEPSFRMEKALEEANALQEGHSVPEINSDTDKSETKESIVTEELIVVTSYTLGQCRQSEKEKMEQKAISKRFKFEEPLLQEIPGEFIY

[2] = tested on: 16-member kinase panel; assay: Eurofins custom enzymatic kinase panel, count of kinases inhibited; format: biochemical; details: 16-member Eurofins panel, 1 μM
Summary of the method: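 Radiometric kinase assays were run with ATP at Km. Each test compound was tested at a single concentration of 1 μM, in duplicate, against each panel kinase, with results as percent of control. The count is the number of kinases at ≤ 10 PoC, i.e. inhibited ≥ 90%.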

[3] = tested on: 403 wild-type (WT) human kinases; assay: DiscoverX scanMAX kinome-wide selectivity screen; format: binding; details: 403 WT human kinases; for no. kinases with PoC < 10: DiscoverX scanMAX, 1 μM; for S10 (1 μM): Percentage of screened kinases with PoC values < 10 at 1 μM
[4] = PAMPA permeability; format: in vitro ADME; details: PBS pH 7.4, 5 h incubation
Summary of the method: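 DMSO stocks of test compound were diluted in PBS pH 7.4 and added to the donor side of a precoated PAMPA plate, with PBS pH 7.4 as acceptor, for 5 h. Both compartments were quantified by chemiluminescent nitrogen detection against a calibration curve, with background nitrogen corrected. Effective permeability was calculated from donor and acceptor concentrations, using measured rather than assumed solubility.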

[5] = target: T2, MARK4 (NLuc-MARK4) (Homo sapiens, UniProt Q96L34); assay: NanoBRET cellular target engagement assay; format: cell-based; details: HEK293, 0.5 μM tracer K-5; n = 1 where no error, SEM n = 2
T2 sequence (Q96L34 1-752): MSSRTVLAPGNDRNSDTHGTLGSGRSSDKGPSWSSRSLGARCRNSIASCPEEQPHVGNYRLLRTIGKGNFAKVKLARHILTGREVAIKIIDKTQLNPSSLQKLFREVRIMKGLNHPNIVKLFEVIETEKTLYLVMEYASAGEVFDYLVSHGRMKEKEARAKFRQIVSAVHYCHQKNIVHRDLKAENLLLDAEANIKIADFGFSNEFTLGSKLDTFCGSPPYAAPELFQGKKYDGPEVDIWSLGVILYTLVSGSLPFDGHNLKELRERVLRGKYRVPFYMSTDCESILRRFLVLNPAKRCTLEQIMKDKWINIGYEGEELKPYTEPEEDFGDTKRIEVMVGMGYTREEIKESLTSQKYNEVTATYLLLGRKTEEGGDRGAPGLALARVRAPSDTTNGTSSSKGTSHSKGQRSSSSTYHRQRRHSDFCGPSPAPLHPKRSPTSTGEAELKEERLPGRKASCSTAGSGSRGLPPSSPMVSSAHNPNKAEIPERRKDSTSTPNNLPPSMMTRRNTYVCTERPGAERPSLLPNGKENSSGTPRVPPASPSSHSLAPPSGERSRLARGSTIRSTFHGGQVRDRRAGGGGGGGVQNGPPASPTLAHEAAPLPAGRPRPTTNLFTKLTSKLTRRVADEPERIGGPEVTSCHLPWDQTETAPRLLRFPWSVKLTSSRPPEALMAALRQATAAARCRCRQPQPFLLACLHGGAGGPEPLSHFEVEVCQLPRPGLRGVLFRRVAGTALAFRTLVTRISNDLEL

[6] = target: T3, TBK1 (NLuc-TBK1) (Homo sapiens, UniProt Q9UHD2); assay: NanoBRET cellular target engagement assay; format: cell-based; details: HEK293, 0.5 μM tracer K-5; n = 1 where no error, SEM n = 3
T3 sequence (Q9UHD2 1-729): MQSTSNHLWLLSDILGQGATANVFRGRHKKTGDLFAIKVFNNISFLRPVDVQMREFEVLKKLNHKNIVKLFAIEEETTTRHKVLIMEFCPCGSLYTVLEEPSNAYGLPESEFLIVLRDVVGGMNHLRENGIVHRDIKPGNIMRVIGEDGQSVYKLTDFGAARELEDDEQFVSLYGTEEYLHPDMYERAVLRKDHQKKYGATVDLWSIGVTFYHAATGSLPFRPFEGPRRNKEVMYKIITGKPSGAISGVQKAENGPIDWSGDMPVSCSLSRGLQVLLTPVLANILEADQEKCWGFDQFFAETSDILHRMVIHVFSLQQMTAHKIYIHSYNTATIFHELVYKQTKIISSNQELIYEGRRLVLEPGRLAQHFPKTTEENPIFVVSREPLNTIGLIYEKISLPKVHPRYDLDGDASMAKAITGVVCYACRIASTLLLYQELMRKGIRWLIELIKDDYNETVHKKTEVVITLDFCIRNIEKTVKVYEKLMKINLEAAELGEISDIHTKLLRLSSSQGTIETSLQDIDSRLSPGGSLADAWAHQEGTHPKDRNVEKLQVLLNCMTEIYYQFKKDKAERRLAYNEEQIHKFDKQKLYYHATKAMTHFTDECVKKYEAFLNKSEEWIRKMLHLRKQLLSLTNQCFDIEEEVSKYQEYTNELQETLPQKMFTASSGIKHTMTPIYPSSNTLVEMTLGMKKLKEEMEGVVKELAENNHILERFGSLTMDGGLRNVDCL
Summary of the method: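 HEK293 cells were grown in DMEM with 10% FBS at 37 °C under 5% CO2, passaged every 72 h with trypsin and kept below confluency. Cells expressed NanoLuc fusions (DRAK1-NLuc or NLuc-TBK1). Dose–response was run per the manufacturer's protocol, with 0.5 μM tracer K-9 for DRAK1 and 0.5 μM tracer K-5 for TBK1. SEM was reported where assays were repeated.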

[7] = target: MARK3 (NLuc-MARK3) (Homo sapiens, UniProt P27448); assay: NanoBRET cellular target engagement assay; format: cell-based; details: HEK293, 0.5 μM tracer K-9; n = 1 where no error, SEM n = 2
Sequence of MARK3 (NLuc-MARK3) (P27448 whole entry): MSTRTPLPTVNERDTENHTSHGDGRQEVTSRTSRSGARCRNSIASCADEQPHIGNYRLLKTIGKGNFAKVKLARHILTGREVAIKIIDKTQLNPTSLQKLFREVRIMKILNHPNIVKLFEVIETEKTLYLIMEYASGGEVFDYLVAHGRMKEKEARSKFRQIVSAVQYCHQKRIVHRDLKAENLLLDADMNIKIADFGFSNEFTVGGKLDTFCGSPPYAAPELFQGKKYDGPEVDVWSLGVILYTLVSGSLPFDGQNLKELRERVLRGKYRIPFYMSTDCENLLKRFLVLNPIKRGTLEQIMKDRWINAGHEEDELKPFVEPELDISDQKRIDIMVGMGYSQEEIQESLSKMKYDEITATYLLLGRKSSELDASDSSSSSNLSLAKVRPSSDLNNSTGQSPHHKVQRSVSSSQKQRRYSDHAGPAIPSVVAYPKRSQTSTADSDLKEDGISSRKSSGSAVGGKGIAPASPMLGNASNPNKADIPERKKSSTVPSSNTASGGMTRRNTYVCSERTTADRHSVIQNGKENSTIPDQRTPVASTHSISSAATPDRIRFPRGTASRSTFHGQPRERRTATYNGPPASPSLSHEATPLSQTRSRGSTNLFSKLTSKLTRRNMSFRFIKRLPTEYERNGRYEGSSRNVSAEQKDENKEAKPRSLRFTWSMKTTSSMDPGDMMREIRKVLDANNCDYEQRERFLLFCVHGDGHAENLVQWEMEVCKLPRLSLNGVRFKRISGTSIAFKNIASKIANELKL

In the case of O=C(NCCCNc1nc(Nc2cccc(CN3CCOCC3)c2)ncc1C1CC1)C1CCC1 [MRT67307, reference compound], the “DRAK1 NanoBRET IC50” value [1] is reported as “submicromolar” and the “no. kinases ≤ 10 PoC in enzyme panel” value [2] is reported as 12.
With NS(=O)(=O)c1ccc(CNc2nc(Nc3cccc(CN4CCOCC4)c3)ncc2Br)cc1 [Compound 6, 4-(((5-Bromo-2-((3-(morpholinomethyl)phenyl)amino)pyrimidin-4-yl)amino)methyl)benzenesulfonamide] the “no. kinases with PoC < 10” value [3] was 19, the “Pe (permeability coefficient, PAMPA)” value [4] was “below the limit of quantitation” and the “no. kinases ≤ 10 PoC in enzyme panel” value [2] was 4.
For Cc1nn(CC(F)(F)F)cc1Nc1nccc(NCCCNC(=O)C2CCC2)n1 [Compound 8, N-(3-((2-((3-Methyl-1-(2,2,2-trifluoroethyl)-1H-pyrazol-4-yl)amino)pyrimidin-4-yl)amino)-propyl)cyclobutanecarboxamide], the “no. kinases with PoC < 10” value [3] was 1 and the “no. kinases ≤ 10 PoC in enzyme panel” value [2] was 0.
With O=C(NCCCNc1nc(Nc2cccc(NC(=O)N3CCCC3)c2)ncc1C1CC1)C1CCC1 [Compound 22, N-(3-((4-((3-(Cyclobutanecarboxamido)propyl)amino)-5-cyclopropylpyrimidin-2-yl)amino)-phenyl)pyrrolidine-1-carboxamide] the “DRAK1 NanoBRET IC50” value [1] was “submicromolar”, the “MARK4 NanoBRET IC50” value [5] was “submicromolar” and the “no. kinases with PoC < 10” value [3] was 30. For the same molecule, the “S10 (1 μM)” value [3] was 0.074, the “Pe (permeability coefficient, PAMPA)” value [4] was “low permeability” and the “no. kinases ≤ 10 PoC in enzyme panel” value [2] was 9.
In the case of Cc1nn(CC(F)(F)F)cc1Nc1ncc(Br)c(NCc2ccc(S(N)(=O)=O)cc2)n1 [GSK8612, 4-(((5-Bromo-2-((3-methyl-1-(2,2,2-trifluoroethyl)-1H-pyrazol-4-yl)amino)pyrimidin-4-yl)-amino)methyl)benzenesulfonamide, reference compound], the “no. kinases with PoC < 10” value [3] is reported as 8, the “TBK1 NanoBRET IC50” value [6] is reported as “submicromolar” and the “Pe (permeability coefficient, PAMPA)” value [4] is reported as “below the limit of quantitation”. The “no. kinases ≤ 10 PoC in enzyme panel” value [2] was 1.
With c1cc(CN2CCOCC2)cc(Nc2ncc(C3CC3)c(NCCc3c[nH]cn3)n2)c1 [Compound 14, N^4-(2-(1H-Imidazol-4-yl)ethyl)-5-cyclopropyl-N^2-(3-(morpholinomethyl)phenyl)pyrimidine-2,4-diamine] the “MARK4 NanoBRET IC50” value [5] was “submicromolar”, the “no. kinases with PoC < 10” value [3] was 27 and the “S10 (1 μM)” value [3] was 0.067. For the same molecule, the “Pe (permeability coefficient, PAMPA)” value [4] was “low permeability” and the “no. kinases ≤ 10 PoC in enzyme panel” value [2] was 6.
For Brc1cnc(Nc2cccc(CN3CCOCC3)c2)nc1NCCc1c[nH]cn1 [Compound 9, N^4-(2-(1H-Imidazol-4-yl)ethyl)-5-bromo-N^2-(3-(morpholinomethyl)phenyl)pyrimidine-2,4-diamine], the “DRAK1 NanoBRET IC50” value [1] was “submicromolar”, the “MARK3 NanoBRET IC50” value [7] was “submicromolar” and the “MARK4 NanoBRET IC50” value [5] was “submicromolar”. For the same molecule, the “no. kinases with PoC < 10” value [3] was 94, the “S10 (1 μM)” value [3] was 0.233 and the “Pe (permeability coefficient, PAMPA)” value [4] was “low permeability”. For the same molecule, the “no. kinases ≤ 10 PoC in enzyme panel” value [2] was 13.
With Cc1nn(CC(F)(F)F)cc1Nc1nccc(NCc2ccc(S(N)(=O)=O)cc2)n1 [Compound 12, 4-(((2-((3-Methyl-1-(2,2,2-trifluoroethyl)-1H-pyrazol-4-yl)amino)pyrimidin-4-yl)amino)methyl)benzenesulfonamide] the “no. kinases with PoC < 10” value [3] was 1, the “Pe (permeability coefficient, PAMPA)” value [4] was “below the limit of quantitation” and the “no. kinases ≤ 10 PoC in enzyme panel” value [2] was 0.
For O=C(Nc1cccc(Nc2ncc(Br)c(NCCc3cnc[nH]3)n2)c1)N1CCCC1 [BX-912, reference compound], the “Pe (permeability coefficient, PAMPA)” value [4] was “low permeability” and the “no. kinases ≤ 10 PoC in enzyme panel” value [2] was 14.
In the case of NS(=O)(=O)c1ccc(CNc2nc(Nc3cccc(CN4CCOCC4)c3)ncc2C2CC2)cc1 [Compound 11, 4-(((5-Cyclopropyl-2-((3-(morpholinomethyl)phenyl)amino)pyrimidin-4-yl)amino)methyl)-benzenesulfonamide], the “no. kinases with PoC < 10” value [3] is reported as 3, the “S10 (1 μM)” value [3] is reported as 0.007 and the “Pe (permeability coefficient, PAMPA)” value [4] is reported as “low permeability”. For the same molecule, the “no. kinases ≤ 10 PoC in enzyme panel” value [2] was 1.
In the case of Cc1nn(CC(F)(F)F)cc1Nc1ncc(Br)c(NCCCNC(=O)C2CCC2)n1 [Compound 7, N-(3-((5-Bromo-2-((3-methyl-1-(2,2,2-trifluoroethyl)-1H-pyrazol-4-yl)amino)pyrimidin-4-yl)amino)propyl)cyclobutanecarboxamide], the “DRAK1 NanoBRET IC50” value [1] is reported as “submicromolar”, the “no. kinases with PoC < 10” value [3] is reported as 62 and the “S10 (1 μM)” value [3] is reported as 0.154. The “TBK1 NanoBRET IC50” value [6] was “submicromolar” and the “no. kinases ≤ 10 PoC in enzyme panel” value [2] was 7.
For Cc1nn(CC(F)(F)F)cc1Nc1ncc(Br)c(NCCc2cnc[nH]2)n1 [Compound 10, N^4-(2-(1H-Imidazol-5-yl)ethyl)-5-bromo-N^2-(3-methyl-1-(2,2,2-trifluoroethyl)-1H-pyrazol-4-yl)pyrimidine-2,4-diamine], the “no. kinases with PoC < 10” value [3] was 28, the “S10 (1 μM)” value [3] was 0.069 and the “no. kinases ≤ 10 PoC in enzyme panel” value [2] was 0.
For c1cc(CN2CCOCC2)cc(Nc2nccc(NCCc3cnc[nH]3)n2)c1 [Compound 20, N^4-(2-(1H-Imidazol-5-yl)ethyl)-N^2-(3-(morpholinomethyl)phenyl)pyrimidine-2,4-diamine], the “no. kinases with PoC < 10” value [3] was 9, the “S10 (1 μM)” value [3] was 0.022 and the “no. kinases ≤ 10 PoC in enzyme panel” value [2] was 1.
In the case of NS(=O)(=O)c1ccc(CNc2nc(Nc3cccc(NC(=O)N4CCCC4)c3)ncc2C2CC2)cc1 [Compound 21, N-(3-((5-Cyclopropyl-4-((4-sulfamoylbenzyl)amino)pyrimidin-2-yl)amino)phenyl)pyrrolidine-1-carboxamide], the “no. kinases with PoC < 10” value [3] is reported as 1 and the “no. kinases ≤ 10 PoC in enzyme panel” value [2] is reported as 1.
For CN1CCc2cc(Nc3ncc(C4CC4)c(NCCCNC(=O)C4CCC4)n3)ccc2C1 [MRT68921, reference compound], the “no. kinases ≤ 10 PoC in enzyme panel” value [2] was 13.
